Test results taken from ChEMBL document CHEMBL1781947, “Structure-activity studies on the nociceptin/orphanin FQ receptor antagonist 1-benzyl-N-{3-[spiroisobenzofuran-1(3H),4'-piperidin-1-yl]propyl} pyrrolidine-2-carboxamide” (Bioorg Med Chem, 2009).
The source made the active and inactive calls.

Tests used:
Nociceptin receptor [1] = molecular target: T1, Nociceptin receptor (Homo sapiens, UniProt P41146); experiment: Displacement of [3H]N/OFQ from human recombinant NOP receptor expressed in CHO cells; format: cell-based
Procedure, shortened: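 Membranes from CHO cells expressing human NOP, prepared in 50 mM Tris-HCl, 5 mM Mg2+ pH 7.4. Incubation: 5 µg protein, ~200 pM [3H]N/OFQ, 10 µM peptidase inhibitors (amastatin, bestatin, captopril, phosphoramidon), 0.5% BSA, increasing competitor concentrations, 1 h at room temperature. Nonspecific binding defined with 1 µM unlabeled N/OFQ. Filtration onto 0.5% PEI-soaked GF/B filters; pKi reported.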

[2] = molecular target: Nociceptin receptor (Cavia porcellus) (UniProt P47748); details: Albino, Ileum
[3] = molecular target: T2, Delta-type opioid receptor (Homo sapiens, UniProt P41143); experiment: Displacement of [3H]DPN from human recombinant delta-type opioid receptor expressed in CHO cell membranes
Procedure, shortened: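 CHO membranes expressing human DOP (25 µg protein) incubated 1 h at room temperature in 50 mM Tris-HCl pH 7.4, 0.5% BSA, ~0.7 nM [3H]diprenorphine with increasing test concentrations. Filtration through PEI-soaked GF/B filters, scintillation counting. Four separate experiments.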

Nociceptin receptor [4] = molecular target: Nociceptin receptor (Mus musculus, UniProt P35377); experiment: Antagonist activity at nociceptin receptor in Swiss mouse vas deferens assessed as inhibition of electrically evoked twitches; format: functional, tissue-based; details: read-out: pA2 (converted)
Procedure, shortened: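 Vas deferens from male Swiss mice (30–35 g), field-stimulated with supramaximal 1 ms pulses at 0.05 Hz. Twitches recorded isotonically after 60 min equilibration. Cumulative N/OFQ curves run in 0.5 log steps, without or with antagonist pre-incubated 15 min. pA2 from Schild analysis. At least four experiments.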

Mu-type opioid receptor [5] = molecular target: T3, Mu-type opioid receptor (Homo sapiens, UniProt P35372); experiment: Displacement of [3H]DPN from human recombinant mu-type opioid receptor expressed in CHO cell membranes; format: cell-based
Nociceptin receptor [6] = molecular target: T1, Nociceptin receptor; experiment: Antagonist activity at human recombinant NOP expressed in expressed on CHO cells co-expressing Galphaqi5 chimeric protein assessed as inhibition of NOPN/OFQ-stimulated calcium mobilization; format: functional, cell-based
Procedure, shortened: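 CHO cells stably co-expressing hNOP and Gαqi5, 40,000 cells/well, loaded 24 h later with Fluo-4 AM 3 µM, probenecid 2.5 mM, pluronic 0.01% for 30 min at 37 °C. Assay buffer HBSS/20 mM HEPES with probenecid and Brilliant Black. Fluorescence read at room temperature. Antagonist inhibition of 10 nM N/OFQ response. pKb derived from IC50 via the Kb equation. Four experiments in duplicate.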

[7] = molecular target: T2, Delta-type opioid receptor; details: CHO
Nociceptin receptor [8] = molecular target: T1, Nociceptin receptor; experiment: Antagonist activity at human recombinant NOP expressed in CHO cells by [35S]GTPgammaS binding assay; format: functional, cell-based; details: read-out: pA2 (converted)
Procedure, shortened: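 Membranes from CHO cells stably expressing human NOP, prepared in 50 mM Tris-HCl, 0.2 mM EGTA pH 7.4; 20 µg protein with MgCl2 1 mM, NaCl 100 mM, bacitracin 0.15 mM, peptidase inhibitors, GDP 100 µM, ~150 pM [35S]GTPγS. Antagonist preincubated 15 min at 30 °C, then N/OFQ concentration-response 1 h at 30 °C; filtration without PEI. pA2 from Schild analysis.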

Mus musculus [9] = experiment: Effect on N/OFQ-induced antinociceptive activity in Swiss albino mouse at 10 mg/kg, ip administered 30 mins before 1 nmol, it N/OFQ challenge by tail withdrawal latency test; format: functional, organism-based; parameters: dose 10 mg/kg
Procedure, shortened: (§1)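 Male Swiss albino mice (25–30 g), distal half of the tail dipped in 48 °C water, 20 s cutoff, observer blind to treatment. Test agent 10 mg/kg ip in 2% DMSO/10% encapsin, 30 min before 1 nmol N/OFQ or saline given icv (2 µl) or i.t. (5 µl). Latency read before and 5, 15, 30 and 60 min after injection. Four mice per group, repeated four times (n=16).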

Mu-type opioid receptor [10] = molecular target: T3, Mu-type opioid receptor; details: CHO
[11] = molecular target: T4, Kappa-type opioid receptor (Homo sapiens, UniProt P41145); details: CHO
[12] = molecular target: Nociceptin receptor (Rattus norvegicus) (UniProt P35370); details: Sprague-Dawley, Vas deferens
Mus musculus [13] = experiment: Effect on N/OFQ-induced pronociciceptive activity in Swiss albino mouse at 10 mg/kg, ip administered 30 mins before 1 nmol, icv N/OFQ challenge by tail withdrawal latency test; format: functional, organism-based; parameters: dose 10 mg/kg; procedure, shortened: as §1
[14] = molecular target: T4, Kappa-type opioid receptor; experiment: Displacement of [3H]DPN from human recombinant kappa-type opioid receptor expressed in CHO cell membranes; format: cell-based
Mus musculus [15] = experiment: Effect on N/OFQ-induced pronociciceptive activity in Swiss albino mouse at 1 mg/kg, ip administered 30 mins before 1 nmol, icv N/OFQ challenge by tail withdrawal latency test; format: functional, organism-based; parameters: dose 1 mg/kg
Mus musculus [16] = experiment: Effect on N/OFQ-induced antinociceptive activity in Swiss albino mouse at 1 mg/kg, ip administered 30 mins before 1 nmol, it N/OFQ challenge by tail withdrawal latency test; format: functional, organism-based; parameters: dose 1 mg/kg

T1 sequence (P41146 whole entry): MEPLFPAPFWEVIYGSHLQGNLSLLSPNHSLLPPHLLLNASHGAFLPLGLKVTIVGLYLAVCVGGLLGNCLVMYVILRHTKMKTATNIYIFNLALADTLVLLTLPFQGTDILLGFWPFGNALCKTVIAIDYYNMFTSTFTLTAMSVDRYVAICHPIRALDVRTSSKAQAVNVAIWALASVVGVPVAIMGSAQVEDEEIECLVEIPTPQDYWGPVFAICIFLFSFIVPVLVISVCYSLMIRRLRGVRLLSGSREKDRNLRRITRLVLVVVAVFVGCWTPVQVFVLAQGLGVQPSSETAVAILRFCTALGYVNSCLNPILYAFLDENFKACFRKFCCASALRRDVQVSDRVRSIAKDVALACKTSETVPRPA
T3 sequence (P35372 whole entry): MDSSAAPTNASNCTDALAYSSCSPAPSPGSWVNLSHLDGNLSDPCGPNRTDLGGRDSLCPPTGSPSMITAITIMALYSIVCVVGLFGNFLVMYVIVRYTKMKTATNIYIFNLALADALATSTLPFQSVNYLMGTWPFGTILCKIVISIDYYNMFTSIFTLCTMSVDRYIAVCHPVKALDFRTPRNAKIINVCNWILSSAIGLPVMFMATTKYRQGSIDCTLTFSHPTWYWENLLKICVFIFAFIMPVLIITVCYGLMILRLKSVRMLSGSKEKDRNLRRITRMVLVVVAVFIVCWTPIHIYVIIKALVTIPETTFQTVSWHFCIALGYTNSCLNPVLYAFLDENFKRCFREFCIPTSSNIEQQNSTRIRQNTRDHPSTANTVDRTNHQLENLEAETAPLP
Chain of Nociceptin receptor (Mus musculus, UniProt P35377) (P35377 whole entry): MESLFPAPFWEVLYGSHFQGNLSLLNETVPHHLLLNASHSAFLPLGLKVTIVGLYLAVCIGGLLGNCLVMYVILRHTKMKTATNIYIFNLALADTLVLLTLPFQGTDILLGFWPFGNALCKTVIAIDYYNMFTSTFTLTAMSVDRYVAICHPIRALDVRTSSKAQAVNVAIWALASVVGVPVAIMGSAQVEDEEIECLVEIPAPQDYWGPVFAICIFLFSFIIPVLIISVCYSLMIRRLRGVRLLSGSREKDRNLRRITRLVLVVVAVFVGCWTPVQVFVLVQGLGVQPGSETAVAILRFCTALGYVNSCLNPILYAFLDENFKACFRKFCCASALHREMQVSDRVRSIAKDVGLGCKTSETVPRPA
T2 sequence (P41143 whole entry): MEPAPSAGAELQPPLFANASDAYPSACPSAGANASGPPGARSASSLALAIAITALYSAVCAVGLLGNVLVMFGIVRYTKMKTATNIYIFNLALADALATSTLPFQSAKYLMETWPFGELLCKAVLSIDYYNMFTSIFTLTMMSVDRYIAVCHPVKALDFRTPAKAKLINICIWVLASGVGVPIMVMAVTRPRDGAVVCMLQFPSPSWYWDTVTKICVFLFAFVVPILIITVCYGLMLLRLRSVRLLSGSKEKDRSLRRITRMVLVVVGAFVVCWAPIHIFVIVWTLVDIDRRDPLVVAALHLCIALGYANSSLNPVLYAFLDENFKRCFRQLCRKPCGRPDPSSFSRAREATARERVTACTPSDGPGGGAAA
T4 sequence (P41145 whole entry): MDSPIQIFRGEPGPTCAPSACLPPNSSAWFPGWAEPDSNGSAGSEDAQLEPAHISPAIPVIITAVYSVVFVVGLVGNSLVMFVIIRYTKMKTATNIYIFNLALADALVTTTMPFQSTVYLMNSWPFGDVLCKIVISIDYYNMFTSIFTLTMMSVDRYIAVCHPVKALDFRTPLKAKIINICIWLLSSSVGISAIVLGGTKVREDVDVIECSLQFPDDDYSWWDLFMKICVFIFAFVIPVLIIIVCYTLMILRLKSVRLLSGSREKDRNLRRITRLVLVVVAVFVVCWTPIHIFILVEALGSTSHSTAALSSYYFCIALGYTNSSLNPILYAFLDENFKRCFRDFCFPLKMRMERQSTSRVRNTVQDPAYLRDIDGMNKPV
Chain of Nociceptin receptor (Rattus norvegicus) (P35370 whole entry): as the sequence (P35377 whole entry) above, with F9Y, A335S counted along it
Chain of Nociceptin receptor (Cavia porcellus) (P47748 whole entry): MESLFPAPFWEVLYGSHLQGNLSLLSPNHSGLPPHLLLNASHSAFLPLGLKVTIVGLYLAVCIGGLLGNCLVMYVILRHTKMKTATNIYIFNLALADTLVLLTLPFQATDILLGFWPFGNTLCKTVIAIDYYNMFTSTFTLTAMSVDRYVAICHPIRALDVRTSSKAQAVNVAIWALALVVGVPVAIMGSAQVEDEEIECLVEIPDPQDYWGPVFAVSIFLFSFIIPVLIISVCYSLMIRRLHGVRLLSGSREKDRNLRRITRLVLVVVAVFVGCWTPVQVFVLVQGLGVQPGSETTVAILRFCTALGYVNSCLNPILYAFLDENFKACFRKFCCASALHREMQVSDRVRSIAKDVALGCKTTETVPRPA

c1ccc(CN2CCC[C@@H]2CNCCCN2CCC3(CC2)OCc2ccccc23)cc1
Ki (Nociceptin receptor [1]): 49 nM

O=C(NCCCN1CCC(c2c(Cl)cccc2Cl)CC1)[C@H]1CCCN1Cc1ccccc1
Ki (Nociceptin receptor [1]): 0.724 nM
pKb [2]: 8.84
Ki [3]: > 1000 nM
Kb (Nociceptin receptor [4]): 10 nM
Ki (Mu-type opioid receptor [5]): 191 nM
pKb (Nociceptin receptor [6]): 8.47
pKb [7]: < 6
Kb (Nociceptin receptor [8]): 0.123 nM
Activity (Mus musculus [9]): inactive
pKb (Mu-type opioid receptor [10]): 6.11
pKb [11]: < 6
pKb [12]: 8.06
Activity (Mus musculus [13]): inactive
Ki [14]: 316 nM

O=C(CNCc1ccccc1)NCCCN1CCC2(CC1)OCc1ccccc12
Ki (Nociceptin receptor [1]): 60.3 nM

C(=C[C@H]1CCCN1Cc1ccccc1)CCCN1CCC2(CC1)NCc1ccccc12
Ki (Nociceptin receptor [1]): > 10000 nM

c1ccc(CN2CCC[C@@H]2COCCCN2CCC3(CC2)OCc2ccccc23)cc1
Ki (Nociceptin receptor [1]): 158 nM

O=C(NCCCN1CCC(c2c(Cl)cccc2Cl)CC1)[C@@H]1CCCN1Cc1ccccc1
Ki (Nociceptin receptor [1]): 83.2 nM

Cc1cccc2c1CC[C@H](CN1CCC(c3c(Cl)cccc3Cl)CC1)C[C@@H]2O
Activity (Mus musculus [15]): Active
Activity (Mus musculus [16]): Active

CN(CCCN1CCC2(CC1)OCc1ccccc12)C(=O)[C@H]1CCCN1Cc1ccccc1
Ki (Nociceptin receptor [1]): 1150 nM

N[C@@H](Cc1ccccc1)C(=O)NCCCN1CCC2(CC1)OCc1ccccc12
Ki (Nociceptin receptor [1]): 58.9 nM

N[C@H](Cc1ccccc1)C(=O)NCCCN1CCC2(CC1)OCc1ccccc12
Ki (Nociceptin receptor [1]): 58.9 nM

O=C(NCCCN1CCC2(CC1)OCc1ccccc12)[C@H]1CCCN1Cc1ccccc1
Ki (Nociceptin receptor [1]): 0.24 nM
Kb (Nociceptin receptor [4]): 5.75 nM
pKb (Nociceptin receptor [6]): 9.03
Activity (Mus musculus [9]): Active
Activity (Mus musculus [13]): Active

O=C(OCCCN1CCC2(CC1)OCc1ccccc12)[C@H]1CCCN1Cc1ccccc1
Ki (Nociceptin receptor [1]): 107 nM
